Screening results deposited in PubChem by several laboratories.
Rows were chosen to be rich in hits. Some 5.8% of all compounds tested hit in one or more screens of this group.
Plk1 PBD FP – inhibitors of human Plk1 polo box domain binding | Plk1 PBD phosphopeptide binding, fluorescence polarization | AID 693 | P53350 | actives 0.13% (n = 97,000) | inhibition, %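 (tested at about 20 µM)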; in the data active = inhibition above about 34%, passing the limit was not always enough
Target sequence (P53350 whole entry, looked up, the tested form may be a part): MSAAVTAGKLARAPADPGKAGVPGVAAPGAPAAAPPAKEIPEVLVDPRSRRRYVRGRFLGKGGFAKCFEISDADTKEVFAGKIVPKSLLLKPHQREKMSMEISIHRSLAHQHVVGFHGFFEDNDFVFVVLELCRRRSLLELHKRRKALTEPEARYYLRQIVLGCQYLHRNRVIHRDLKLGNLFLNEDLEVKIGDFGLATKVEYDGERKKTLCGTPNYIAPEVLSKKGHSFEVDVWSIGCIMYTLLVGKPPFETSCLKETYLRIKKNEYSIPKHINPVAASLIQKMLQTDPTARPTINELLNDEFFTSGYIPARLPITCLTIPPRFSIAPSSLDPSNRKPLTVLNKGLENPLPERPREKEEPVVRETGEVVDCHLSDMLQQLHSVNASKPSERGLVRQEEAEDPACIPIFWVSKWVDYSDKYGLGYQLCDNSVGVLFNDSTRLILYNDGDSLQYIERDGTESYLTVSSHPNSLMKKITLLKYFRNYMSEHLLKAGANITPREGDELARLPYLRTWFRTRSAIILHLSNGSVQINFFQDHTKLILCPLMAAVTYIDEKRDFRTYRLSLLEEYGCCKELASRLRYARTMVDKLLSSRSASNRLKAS
Pyk2 oligo antag – Pyk2 (human) oligomerization antagonism | Q14289 | z-score (the deposit names both 25 µM and 10 µM) | actives 0.83% (n = 99,000) | Q293 cells, Pyk2 FERM NanoBiT luminescence; stronger effect = lower value;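 active = Z-score of -3 or lower, scaled per plate to the spread of control and sample wells; inactive = z-score above -3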;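 note: negative z-score means lost luminescence so less FERM oligomerization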
HIV Rev-RRE inh – inhibitors of HIV-1 Rev-RRE RNA interaction | P05866 | Rev peptide-RRE RNA binding, FRET | inhibition, % at 8 µM | actives 0.79% (n = 97,000) | AID 704;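 active = inhibition above the screen-wide mean plus 3 SD, cut at about 35% in these data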
Target sequence (P05866 whole entry, looked up): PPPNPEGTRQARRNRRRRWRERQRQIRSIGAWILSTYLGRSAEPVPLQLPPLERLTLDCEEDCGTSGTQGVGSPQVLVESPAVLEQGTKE
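Assay system: Rev peptide and RRE RNA, both fluorescently labelled; times: 5 min preincubation and 15 min binding, 25 °C; detection: FRET, ex 480 nm, em 540 and 671 nm; read-out basis: % inhibition from 671/540 nm acceptor-to-donor ratio, scaled between controls; benchmarks: DMSO low control, neomycin B high control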
FAK blocker – blocks human focal adhesion kinase activity. Q05397. biochemical FAK kinase activity assay. inhibition, %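 (tested at 7 µM)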. actives 0.84% (n = 97,000). AID 727; in the data active = inhibition above about 19%
Cav32 inh – human Cav3.2 channel inhibition, primary screen | Cav3.2-expressing cells, Fluo-4 calcium fluorescence FDSS; stronger effect = lower value | actives 4% (n = 100,000) | O95180 | B-score at 10 µM | AID 449739;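 active = single-dose well whose peak fluorescence ratio is a statistical outlier from its plate by either plate-standardised score or position-corrected B-score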
PLK1 kinase inh – blocks human PLK1 kinase activity; recombinant PLK1 kinase, TR-FRET peptide phosphorylation; inhibition, % at 10 µM; actives 0.53% (n = 97,000); AID 619;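 active = inhibition of 50% or more in the single-concentration screen; inactive = inhibition below 50%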
Of the large screens only hits and unclear results are named; the others gave an inactive call; [ ] = remark or other dose.

c1ccc(CNn2nnnc2-c2ccccc2)cc1	none
COC(=O)CN(c1nc(C)c(Br)c(OC)n1)S(=O)(=O)c1ccc(C)cc1	Cav32 inh -5.5
Cc1ccc(-c2noc(CCC(=O)NCCN3CCc4ccccc4C3)n2)cc1	Cav32 inh -7.1
CCCNC(=O)c1ccc2snnc2c1	none
CCN1CCN(C(=O)c2cnn3c(C(F)F)cc(-c4ccc(C)cc4)nc23)CC1	none
CCn1c(CNc2ccc(Cl)cc2)nnc1SCc1ccc(Cl)cc1	Cav32 inh -3.5
COc1ccc(/C=N/NC(=O)c2nc(-c3ccccc3)cc(-c3ccccc3)n2)cc1	Cav32 inh -7.2
COc1ccc(-c2cc(-c3ccccc3O)[nH]n2)cc1OC	none
CCc1ccc(CCC(=O)Nc2nnc(CC)s2)o1	none (no result: Plk1 PBD FP, HIV Rev-RRE inh, FAK blocker, PLK1 kinase inh)
COc1ccc(NC(=O)Cn2c(=O)sc3ccccc32)cc1	none
COc1cccc(N2CCN(C(=O)CN(C)S(=O)(=O)c3ccc4c(c3)CCC(=O)N4)CC2)c1	none (no result: Pyk2 oligo antag)
Nc1nc(-c2cccc(NS(=O)(=O)c3ccccc3)c2)cs1	none
CC(=O)C(=Nc1ccc(Cl)cc1Cl)NNc1cccc(Cl)c1	none
COc1ccc(CN(C(=O)CN2C(=O)C(C)Oc3ccccc32)C2CCCC2)c(OC)c1 (stereo unspecified)	Cav32 inh -4.4
Cc1cc(NC(=O)CSc2nnc(-c3ccc4c(c3)OCCO4)o2)no1	none
COc1cccc(-n2c(Cc3cc(=O)[nH]c(=O)[nH]3)nnc2SC(C)C)c1	PLK1 kinase inh 62 (no result: Pyk2 oligo antag)
COc1ccc(CN(CCC#N)C(=S)NC(=O)c2ccccc2)cc1	none
COc1ccccc1NC(=O)c1nn(-c2cccc(C(F)(F)F)c2)ccc1=O	none (no result: Cav32 inh)
Cc1cc(C(F)(F)F)c(C#N)c(=O)[nH]1	none
COc1ccc(C(=O)NC(C)(C)C)cc1S(=O)(=O)N1CCCC1	none
O=C(/C=C/c1ccc(O)c(O)c1)O[C@H](Cc1ccc(O)c(O)c1)C(=O)O	none (no result: Plk1 PBD FP, Pyk2 oligo antag, HIV Rev-RRE inh, FAK blocker, PLK1 kinase inh)
C=CCc1ccc(O)c(-c2cc(CC=C)ccc2O)c1	Cav32 inh -5 (no result: Plk1 PBD FP, Pyk2 oligo antag, HIV Rev-RRE inh, FAK blocker, PLK1 kinase inh)
O=C(Nc1cccc2nsnc12)C1CC(=O)N(c2ccccc2)C1 (stereo unspecified)	none
COc1cccc(-c2nc(CS(=O)(=O)CC(=O)NC3CCCc4ccccc43)c(C)o2)c1 (stereo unspecified)	Cav32 inh -6.8 (no result: Pyk2 oligo antag)
Brc1ccc2[nH]ncc2c1	PLK1 kinase inh 51
O=C(O)CCCNS(=O)(=O)c1ccc(Br)s1	none (no result: Plk1 PBD FP, HIV Rev-RRE inh, FAK blocker, PLK1 kinase inh)
O=C(CNCCC1=CCCCC1)Nc1ccccc1N1CCCCC1	none
CC(C)OC(=O)c1cn(-c2ccccc2)nc1-c1ccco1	none
Cc1csc(NC(=O)CSc2nnc(Cc3cccn3C)n2CCc2ccccc2)n1	Cav32 inh -8.4 (no result: Plk1 PBD FP, Pyk2 oligo antag, HIV Rev-RRE inh, FAK blocker, PLK1 kinase inh)
CCO[C@H]1OC(C(N)=O)=C[C@@H](C)[C@@H]1CCCO	none (no result: Plk1 PBD FP, Pyk2 oligo antag, HIV Rev-RRE inh, FAK blocker, PLK1 kinase inh)
CCCCOCCCNc1ncnc2c1[nH]c1ccccc12	Cav32 inh -4.7
Cc1oc(-c2ccccc2Cl)nc1CSCC(=O)NC1CCCC1	Cav32 inh -4.5
COC(=O)CSc1ncc(OC)c(OC)n1	none
C=CCN1C=CC(=C/C=C(/C#N)C(=O)OCC)C=C1	HIV Rev-RRE inh 138[fluorescence artefact?], Cav32 inh -6.4
Cc1ccccc1NC(=O)c1oc(=O)c2ccccc2c1-c1ccccc1	none (no result: Plk1 PBD FP, HIV Rev-RRE inh, FAK blocker, Cav32 inh, PLK1 kinase inh)
Brc1ccc(C2=CC(c3cccs3)n3ncnc3N2)cc1 (stereo unspecified)	Pyk2 oligo antag -3.5, HIV Rev-RRE inh 135[fluorescence artefact?], Cav32 inh -5.5
CC(=O)Cc1ccccc1OCC(=O)O	none
Cc1ccccc1OCC(=O)N1N=C(C(F)(F)F)CC1(O)C(C)(C)C (stereo unspecified)	Cav32 inh -8.24
Cc1cccc(C(=O)N2CCN(c3ccc(C(F)(F)F)cn3)CC2)c1C	Cav32 inh -4.7
O=[N+]([O-])c1cccnc1N1CCC(c2cc(-c3ccc(Cl)cc3Cl)n[nH]2)CC1	none
COc1c(Cl)cc(C(=O)O)cc1Cl	none (no result: Plk1 PBD FP, Pyk2 oligo antag, HIV Rev-RRE inh, FAK blocker, PLK1 kinase inh)
COc1ccc(N(CC(=O)NC2CCCC2)C(=O)Cn2nnc(-c3ccc(C)cc3)n2)cc1	Cav32 inh -6.7
CCOC(=O)c1cc2c(c(CSc3nc4ccccc4c(=O)n3Cc3ccco3)c1)OCOC2	none
Cc1cccn2c(=O)c(C=NCc3ccccc3)c(NCCO)nc12	none
CCN(CC)C(C(=O)Nc1ccc(C(C)C)cc1)c1ccc2c(c1)OCO2 (stereo unspecified)	Cav32 inh -4.86
CC1(OC(=O)c2cccs2)C(=O)C=C2C=C(C3CC3)OC=C2C1=O (stereo unspecified)	Cav32 inh -2.8 (no result: Plk1 PBD FP, Pyk2 oligo antag, HIV Rev-RRE inh, FAK blocker, PLK1 kinase inh)
Cn1c(=O)c2c(nc(SCc3ccccc3)n2Cc2ccc(Cl)cc2)n(C)c1=O	Cav32 inh -4.4
COc1cccc(N2CCN(C(=S)Nc3cccc(C)c3)CC2)c1	none
C=CCn1c(C)c(C(C)=O)c(N2CCN(c3ccccc3)CC2)nc1=S	HIV Rev-RRE inh 82[fluorescence artefact?]
COc1cccc(C(=O)NC2CCN(C(=O)N3c4ccccc4Sc4ccccc43)CC2)c1	Cav32 inh -3.94
O=[N+]([O-])c1cccnc1N1CCC(c2cc(-c3cccc(C(F)(F)F)c3)n[nH]2)CC1	Pyk2 oligo antag -3.4
COc1cccc(-c2nc(CS(=O)CC(=O)NC3CC3)c(C)o2)c1 (stereo unspecified)	PLK1 kinase inh 69 (no result: Pyk2 oligo antag)
CCCC(=Nc1ccc(N)cc1)C1=C(O)C(C(=O)OC)C(C)(C)CC1=O (stereo unspecified)	Cav32 inh -5.1
O=C(NCc1ccco1)c1ccc(S(=O)(=O)N2CCOCC2)cc1	none
O=C(CSc1nnc(-c2ccc(Cl)cc2)n1Cc1ccco1)NCc1ccc2c(c1)OCO2	Cav32 inh -5.3
CCOCCCNc1ncnc2c1[nH]c1ccccc12	none
CC(CC(=O)Nc1ccc(Cl)c([N+](=O)[O-])c1)c1ccccc1 (stereo unspecified)	Cav32 inh -8.7
Cc1nnc(SCC(=O)Nc2nsc(-c3ccc(C(C)(C)C)cc3)n2)s1	Cav32 inh -7.6 (no result: Pyk2 oligo antag)
COc1ccc(C(=O)N(Cc2nc(-c3ccc(C)cc3)no2)C2CCCCC2)cc1OC	Cav32 inh -4
Cc1ccccc1-n1nnnc1SCc1csc(-c2ccccc2)n1	Cav32 inh -4.5
Cc1nc(Nc2ccc(F)cc2)[nH]c(=O)c1CCC(C)C	Cav32 inh -5.6
C=CCOc1ccc(C2C(C(=O)c3cccs3)=C(O)C(=O)N2c2nnc(C)s2)cc1 (stereo unspecified)	HIV Rev-RRE inh 102[fluorescence artefact?]
CC1C(c2ccccc2)N(C)C(c2ccccc2)CC1(O)c1ccccc1 (stereo unspecified)	Cav32 inh -6.79
